The values below come from ChEMBL document CHEMBL4613265, “Novel Human Neutral Sphingomyelinase 2 Inhibitors as Potential Therapeutics for Alzheimer's Disease” (J Med Chem, 2020).

The nature of data set [1]: Cmax in 5XFAD transgenic B6SJLF1/J mouse plasma at 10 mg/kg, ip by LC-MS/MS analysis. It counts as ADME, organism-based. Set-up: dose 10 mg/kg, route intraperitoneal. A digest of the protocol:
(§1)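 Hemizygous 5XFAD mice aged 11 months received one terminal ip dose of 10 mg/kg in NMP–Tween 80–saline (2.5:5:92.5 v/v/v). […] Extraction by acetonitrile protein precipitation with losartan as internal standard, then LC–MS/MS. Noncompartmental analysis: Cmax and Tmax observed; AUC to 6 h by log–linear trapezoidal rule.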

Data set [2] in a line: Cmax in 5XFAD transgenic B6SJLF1/J mouse brain at 10 mg/kg, ip by LC-MS/MS analysis. It counts as ADME, organism-based. Further details: dose 10 mg/kg, route intraperitoneal. The method in brief: as §1
Data set [3] in a line: Tmax in 5XFAD transgenic B6SJLF1/J mouse plasma at 10 mg/kg, ip by LC-MS/MS analysis. It counts as ADME, organism-based. The method in brief:
as §1

A short description of data set [4]: Tmax in 5XFAD transgenic B6SJLF1/J mouse brain at 10 mg/kg, ip by LC-MS/MS analysis. The format is ADME, organism-based. The method in brief: as §1
A short description of data set [5]: AUClast in 5XFAD transgenic B6SJLF1/J mouse plasma at 10 mg/kg, ip by LC-MS/MS analysis. It counts as ADME, organism-based. A digest of the protocol: as §1
The nature of data set [6]: AUClast in 5XFAD transgenic B6SJLF1/J mouse brain at 10 mg/kg, ip by LC-MS/MS analysis. The format is ADME, organism-based. A digest of the protocol: as §1
In data set [7] the target is Phosphatidylinositol 4-kinase beta (Homo sapiens, UniProt Q9UBF8). Nature of the data set: Inhibition of PI4K3beta (unknown origin).
Phosphatidylinositol 4-kinase beta, sequence (Q9UBF8 whole entry): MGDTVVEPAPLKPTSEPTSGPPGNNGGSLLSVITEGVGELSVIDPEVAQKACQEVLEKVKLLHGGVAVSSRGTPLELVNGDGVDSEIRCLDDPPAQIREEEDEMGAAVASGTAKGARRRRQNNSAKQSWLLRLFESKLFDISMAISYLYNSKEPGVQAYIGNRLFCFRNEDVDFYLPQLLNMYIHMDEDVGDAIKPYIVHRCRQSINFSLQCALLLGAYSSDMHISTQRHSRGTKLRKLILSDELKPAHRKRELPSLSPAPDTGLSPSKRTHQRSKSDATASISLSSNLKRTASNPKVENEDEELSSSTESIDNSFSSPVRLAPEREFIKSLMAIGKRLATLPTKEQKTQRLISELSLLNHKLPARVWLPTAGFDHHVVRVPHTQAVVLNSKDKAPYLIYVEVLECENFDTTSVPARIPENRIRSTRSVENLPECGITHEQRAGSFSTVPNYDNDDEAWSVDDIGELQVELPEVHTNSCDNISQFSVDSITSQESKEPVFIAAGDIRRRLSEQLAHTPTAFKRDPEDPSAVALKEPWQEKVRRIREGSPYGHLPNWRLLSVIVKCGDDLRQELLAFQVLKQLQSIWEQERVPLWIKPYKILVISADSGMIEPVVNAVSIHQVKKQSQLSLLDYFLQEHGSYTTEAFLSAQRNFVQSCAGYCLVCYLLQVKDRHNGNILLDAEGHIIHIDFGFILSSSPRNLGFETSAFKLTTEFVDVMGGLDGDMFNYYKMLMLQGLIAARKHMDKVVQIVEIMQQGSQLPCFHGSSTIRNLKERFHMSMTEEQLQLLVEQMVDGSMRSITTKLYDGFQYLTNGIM
Data set [8] deals with Phosphatidylinositol 4-kinase alpha (Homo sapiens) (UniProt P42356). The data set can be described thus: Inhibition of PI4K3alpha (unknown origin).
Phosphatidylinositol 4-kinase alpha (Homo sapiens), sequence (P42356 whole entry, looked up): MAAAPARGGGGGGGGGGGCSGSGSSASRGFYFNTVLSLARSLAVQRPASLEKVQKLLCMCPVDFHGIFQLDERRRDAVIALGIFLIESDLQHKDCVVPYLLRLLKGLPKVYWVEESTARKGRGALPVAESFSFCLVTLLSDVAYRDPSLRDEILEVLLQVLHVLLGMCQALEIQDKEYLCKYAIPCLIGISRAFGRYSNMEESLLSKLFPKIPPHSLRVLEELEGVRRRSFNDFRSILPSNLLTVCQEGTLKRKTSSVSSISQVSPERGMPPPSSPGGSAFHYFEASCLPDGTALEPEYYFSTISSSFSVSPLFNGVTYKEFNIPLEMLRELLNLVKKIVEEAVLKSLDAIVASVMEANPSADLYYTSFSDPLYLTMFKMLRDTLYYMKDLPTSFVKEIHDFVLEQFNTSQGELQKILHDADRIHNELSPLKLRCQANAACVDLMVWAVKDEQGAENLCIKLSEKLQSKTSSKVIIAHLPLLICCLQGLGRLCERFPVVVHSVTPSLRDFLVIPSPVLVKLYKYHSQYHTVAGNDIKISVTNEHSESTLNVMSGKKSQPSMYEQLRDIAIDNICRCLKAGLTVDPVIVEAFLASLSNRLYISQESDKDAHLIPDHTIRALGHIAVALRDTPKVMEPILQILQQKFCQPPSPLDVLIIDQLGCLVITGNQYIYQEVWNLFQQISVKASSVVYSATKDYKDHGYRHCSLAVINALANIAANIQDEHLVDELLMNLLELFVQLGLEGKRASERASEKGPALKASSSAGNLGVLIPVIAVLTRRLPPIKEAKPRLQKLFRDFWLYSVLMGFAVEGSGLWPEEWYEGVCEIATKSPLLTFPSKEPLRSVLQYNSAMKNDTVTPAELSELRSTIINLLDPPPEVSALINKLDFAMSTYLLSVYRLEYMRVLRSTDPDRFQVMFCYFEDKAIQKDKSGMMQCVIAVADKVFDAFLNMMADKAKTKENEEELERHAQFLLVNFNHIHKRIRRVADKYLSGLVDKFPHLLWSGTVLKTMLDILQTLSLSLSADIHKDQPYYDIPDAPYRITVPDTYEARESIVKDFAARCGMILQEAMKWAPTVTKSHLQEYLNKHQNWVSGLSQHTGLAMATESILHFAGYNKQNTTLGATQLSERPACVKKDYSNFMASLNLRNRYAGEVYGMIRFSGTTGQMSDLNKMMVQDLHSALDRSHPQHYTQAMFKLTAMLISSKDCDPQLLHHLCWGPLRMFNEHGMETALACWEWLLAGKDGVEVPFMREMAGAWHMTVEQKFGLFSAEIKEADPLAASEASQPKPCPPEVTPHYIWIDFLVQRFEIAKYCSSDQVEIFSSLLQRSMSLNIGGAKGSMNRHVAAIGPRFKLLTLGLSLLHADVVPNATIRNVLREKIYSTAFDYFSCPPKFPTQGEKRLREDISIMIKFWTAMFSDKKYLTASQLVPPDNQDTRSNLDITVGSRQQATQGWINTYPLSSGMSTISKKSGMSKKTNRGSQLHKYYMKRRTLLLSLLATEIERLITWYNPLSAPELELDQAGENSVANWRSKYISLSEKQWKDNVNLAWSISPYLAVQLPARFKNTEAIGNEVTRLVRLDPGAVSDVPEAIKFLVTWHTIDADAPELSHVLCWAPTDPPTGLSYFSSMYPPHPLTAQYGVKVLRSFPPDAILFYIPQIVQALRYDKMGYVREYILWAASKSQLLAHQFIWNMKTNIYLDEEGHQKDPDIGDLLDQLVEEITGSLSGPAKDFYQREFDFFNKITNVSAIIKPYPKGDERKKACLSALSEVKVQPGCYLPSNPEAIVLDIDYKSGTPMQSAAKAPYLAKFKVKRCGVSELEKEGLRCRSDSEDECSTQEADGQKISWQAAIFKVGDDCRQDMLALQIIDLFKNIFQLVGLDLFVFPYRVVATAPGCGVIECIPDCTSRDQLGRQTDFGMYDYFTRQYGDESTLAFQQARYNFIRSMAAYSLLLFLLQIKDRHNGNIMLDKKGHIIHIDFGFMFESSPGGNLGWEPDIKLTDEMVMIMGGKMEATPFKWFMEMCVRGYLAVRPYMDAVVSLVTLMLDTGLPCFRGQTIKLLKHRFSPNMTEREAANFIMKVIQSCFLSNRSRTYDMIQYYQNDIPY
Data set [9] has as its system Mus musculus. The data set can be described thus: Suppression of cognitive dysfunction in 5XFAD transgenic B6SJLF1/J mouse model of Alzheimer's disease assessed as body weight gain at 10 mg/kg, ip administered daily for 5 months measured during compound dosing. It counts as functional, organism-based. The method in brief: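 Male and female hemizygous 5XFAD and WT littermates were dosed from age 3 months with 10 mg/kg ip daily or vehicle (5% DMSO, 5% Tween 80, 90% PBS), n = 13–16. Body weight was followed to study day 150 (8 months). Groups were compared by two-way ANOVA.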

The test system of data set [10] is Mus musculus. The data set can be described thus: Suppression of cognitive dysfunction in 5XFAD transgenic B6SJLF1/J mouse model of Alzheimer's disease assessed as increase in freezing behavior response to 1000 Hz tone conditioned stimulus at 10 mg/kg, ip administered daily for 5 months measured during 120 secs of testing by contextual fear conditioning assay. The format is functional, organism-based. A digest of the protocol:
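Dosed daily ip at 10 mg/kg (vehicle 5% DMSO/5% Tween 80/90% PBS) from 3 months, n = 13–16, then tested at 8 months. Day 1: 240 s in chamber with two pairings of a 30 s 1000 Hz tone and a 2 s 0.5 mA footshock, at 120 and 180 s. Day 2: contextual test, 300 s in same chamber. Day 3: novel box for 240 s with tone during last 120 s. Read-out: freezing.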

The subject of data set [11] is Cytochrome P450. The data set can be described thus: Drug metabolism in human liver microsomes assessed as CYP450-mediated O-demethylated metabolite formation at 1 uM measured after 60 mins in presence of NADPH generating system by LC-MS/MS analysis. It counts as ADME. The note with it: 1 h. In general terms: Liver microsomes are vesicles of endoplasmic reticulum, rich in cytochrome P450 enzymes.

Data set [12] in a line: Drug metabolism in mouse liver microsomes assessed as CYP450-mediated O-dealkylation at 1 uM measured after 60 mins in presence of NADPH generating system by LC-MS/MS analysis. The note with it: 1 h. The format is ADME. A digest of the protocol:
(§2)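 Mouse or human liver microsomes at 0.2 mg/mL, compound at 1 μM final. Controls run without cofactors. Quenched at 60 min with cold acetonitrile containing internal standard; read as % remaining.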

Data set [13] has as its system Cytochrome P450. Nature of the data set: Drug metabolism in human liver microsomes assessed as CYP450-mediated O-dealkylation at 1 uM measured after 60 mins in presence of NADPH generating system by LC-MS/MS analysis. It counts as ADME. Particulars: 1 h. A digest of the protocol:
as §2

The next data set concerns HepG2. The data set can be described thus: Cytotoxicity against human HepG2 cells by XTT assay. It counts as cell-based. For orientation: Formazan colour is commonly taken as a measure of viable cells.
The next data set relates to HL-60. Nature of the data set: Cytotoxicity against human HL60 cells by XTT assay. It counts as cell-based.
The next data set concerns HeLa S3. Nature of the data set: Cytotoxicity against human HeLaS3 cells by XTT assay. It counts as cell-based.
A further data set relates to CCRF-CEM. Nature of the data set: Cytotoxicity against human CCRF-CEM cells by XTT assay. It counts as cell-based.

SMILES strings stand for the structures. pIC50: −log10 of the molar value. Activity calls are given as the source filed them. The rule behind the calls is not given here.

By Cmax is commonly meant the highest concentration seen after dosing. The term Tmax denotes the time from dosing to the highest level. The term AUC(0-t) denotes the area under the concentration-time curve up to a stated or last time point. Read a high AUC(0-t) as high exposure. Broadly, the pIC50 is −log10 of the IC50, conventionally taken in molar units. For the compound `COc1ccc(-c2c(C)nc3c(N4CC[C@@H](NC(=O)Oc5ccccc5)C4)cc(C)nn23)cc1OC`, the Cmax was found to be 7.7 µM in [1] and 3.89 µM in data set [2]. Also, the Tmax was determined as 15 min in data set [3] and 30 min in [4]. In addition, the AUC(0-t) is 22.1 µM·h in data set [5] and 13 µM·h in [6]. For the same compound, the pIC50 in [7] was under 5.00. Besides, the inhibition entry in data set [8] was “inactive”. In addition, the result with Mus musculus [9] and with Mus musculus [10] was Active. In addition, the Drug metabolism entry (in the data set on Cytochrome P450 [11]; in [12]; with Cytochrome P450 [13]) was “Metabolite_Detected” in each case. The Activity entry in the data set on HepG2, in the data set on HL-60, with HeLa S3 and in the data set with CCRF-CEM was “Non-Toxic” in each case.
